Calls of active or inactive are those of the source. The rule behind the calls is not given here.
Key:
[1] = target: Serine/threonine-protein kinase MARK1 (Homo sapiens) (UniProt Q9P0L2); experiment: Inhibition of recombinant human MARK1 (2 to end residues) using KKKVSRSGLYRSPSMPENLNRPR as substrate incubated for 40 mins in presence of [gamma-33ATP] by scintillation counting based radiometry assay
Method in brief: (§1)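 Eurofins radiometric enzymatic assay with ATP at Km for each kinase. IC50 was derived from a 9-point dose–response curve run in duplicate.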

[2] = target: T1, MAP/microtubule affinity-regulating kinase 3 (Homo sapiens, UniProt P27448); experiment: Displacement of tracer K9 from NLuc fused MARK3 (unknown origin) expressed in HEK293 cells by NanoBRET assay; format: cell-based
Target sequence in this assay (P27448 whole entry, the tested form may be a part): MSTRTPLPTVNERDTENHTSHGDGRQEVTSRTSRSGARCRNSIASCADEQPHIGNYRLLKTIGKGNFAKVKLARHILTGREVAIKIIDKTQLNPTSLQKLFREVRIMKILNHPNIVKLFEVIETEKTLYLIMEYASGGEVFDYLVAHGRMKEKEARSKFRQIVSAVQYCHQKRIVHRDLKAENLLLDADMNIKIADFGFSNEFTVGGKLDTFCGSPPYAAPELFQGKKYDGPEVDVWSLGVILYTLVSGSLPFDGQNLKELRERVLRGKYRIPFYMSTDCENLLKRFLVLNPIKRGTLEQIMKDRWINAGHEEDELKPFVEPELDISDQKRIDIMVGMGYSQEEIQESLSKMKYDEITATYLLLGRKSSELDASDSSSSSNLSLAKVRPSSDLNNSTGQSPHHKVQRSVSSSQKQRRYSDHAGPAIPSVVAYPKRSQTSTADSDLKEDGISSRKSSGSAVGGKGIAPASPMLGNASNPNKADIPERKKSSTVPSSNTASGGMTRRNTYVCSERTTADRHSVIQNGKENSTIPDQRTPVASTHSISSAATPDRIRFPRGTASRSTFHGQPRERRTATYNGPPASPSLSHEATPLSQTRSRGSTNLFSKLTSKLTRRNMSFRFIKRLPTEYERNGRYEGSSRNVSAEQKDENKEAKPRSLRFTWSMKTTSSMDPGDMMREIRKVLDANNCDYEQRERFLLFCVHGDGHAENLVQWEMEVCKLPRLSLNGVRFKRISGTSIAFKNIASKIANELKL

[3] = target: T2, Serine/threonine-protein kinase 17A (Homo sapiens, UniProt Q9UEE5); experiment: Displacement of tracer K9 from NLuc fused DRAK1 (unknown origin) expressed in HEK293 cells by NanoBRET assay; format: cell-based
T2 sequence (Q9UEE5 whole entry): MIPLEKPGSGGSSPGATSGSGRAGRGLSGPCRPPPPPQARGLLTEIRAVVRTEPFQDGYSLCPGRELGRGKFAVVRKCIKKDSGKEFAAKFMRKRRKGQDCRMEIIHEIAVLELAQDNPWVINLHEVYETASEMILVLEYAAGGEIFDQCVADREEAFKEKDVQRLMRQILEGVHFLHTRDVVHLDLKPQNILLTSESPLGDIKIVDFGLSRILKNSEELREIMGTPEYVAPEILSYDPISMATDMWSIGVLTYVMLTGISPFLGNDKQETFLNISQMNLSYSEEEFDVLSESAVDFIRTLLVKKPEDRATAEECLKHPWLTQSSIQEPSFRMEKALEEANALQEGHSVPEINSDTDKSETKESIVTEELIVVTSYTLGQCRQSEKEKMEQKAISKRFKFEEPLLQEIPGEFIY

[4] = target: T1, MAP/microtubule affinity-regulating kinase 3; experiment: Inhibition of recombinant full length human MARK3 using KKKVSRSGLYRSP as substrate incubated for 40 mins in presence of [gamma-33ATP] by scintillation counting based radiometry assay; method in brief: as §1
Target sequence in this assay (P27448 whole entry, looked up, the tested form may be a part): as the sequence (P27448 whole entry, the tested form may be a part) above

[5] = target: T3, Serine/threonine-protein kinase TBK1 (Homo sapiens, UniProt Q9UHD2); experiment: Displacement of tracer K5 from NLuc fused TBK1 (unknown origin) expressed in HEK293 cells by NanoBRET assay; format: cell-based
T3 sequence (Q9UHD2 whole entry): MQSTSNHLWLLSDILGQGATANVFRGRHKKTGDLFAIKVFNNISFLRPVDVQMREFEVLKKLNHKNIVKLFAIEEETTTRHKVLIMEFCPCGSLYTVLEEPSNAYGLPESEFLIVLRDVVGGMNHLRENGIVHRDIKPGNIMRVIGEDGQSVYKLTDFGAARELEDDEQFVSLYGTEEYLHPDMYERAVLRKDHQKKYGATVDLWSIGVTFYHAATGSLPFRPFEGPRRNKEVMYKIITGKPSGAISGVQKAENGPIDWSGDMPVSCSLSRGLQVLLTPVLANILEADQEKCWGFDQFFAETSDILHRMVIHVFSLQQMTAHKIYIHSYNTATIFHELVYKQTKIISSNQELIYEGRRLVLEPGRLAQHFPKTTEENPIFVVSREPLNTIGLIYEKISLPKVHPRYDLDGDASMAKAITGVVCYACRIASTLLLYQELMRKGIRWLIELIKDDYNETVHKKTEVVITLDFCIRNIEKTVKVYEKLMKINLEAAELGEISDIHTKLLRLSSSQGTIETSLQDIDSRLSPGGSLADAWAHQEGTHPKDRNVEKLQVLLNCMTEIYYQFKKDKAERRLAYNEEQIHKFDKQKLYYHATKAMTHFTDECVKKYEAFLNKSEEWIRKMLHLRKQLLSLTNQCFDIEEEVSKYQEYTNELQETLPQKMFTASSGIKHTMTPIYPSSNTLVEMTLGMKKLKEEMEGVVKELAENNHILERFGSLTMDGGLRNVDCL
Method in brief: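 HEK293 cells grown in DMEM with 10% FBS at 37 °C, 5% CO2. NanoBRET assay run in dose–response per manufacturer's protocol with tracer K-5 at 0.5 μM. SEM calculated for assays run more than once.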

[6] = target: Mitogen-activated protein kinase kinase kinase 9 (Homo sapiens) (UniProt P80192); experiment: Inhibition of recombinant human MLK1 (134 to 414 residues) using casein as substrate incubated for 40 mins in presence of [gamma-33ATP by scintillation counting based radiometry assay; method in brief: as §1
[7] = target: T4, MAP/microtubule affinity-regulating kinase 4 (Homo sapiens, UniProt Q96L34); experiment: Displacement of tracer K5 from NLuc fused MARK4 (unknown origin) expressed in HEK293 cells by NanoBRET assay; format: cell-based
T4 sequence (Q96L34 whole entry): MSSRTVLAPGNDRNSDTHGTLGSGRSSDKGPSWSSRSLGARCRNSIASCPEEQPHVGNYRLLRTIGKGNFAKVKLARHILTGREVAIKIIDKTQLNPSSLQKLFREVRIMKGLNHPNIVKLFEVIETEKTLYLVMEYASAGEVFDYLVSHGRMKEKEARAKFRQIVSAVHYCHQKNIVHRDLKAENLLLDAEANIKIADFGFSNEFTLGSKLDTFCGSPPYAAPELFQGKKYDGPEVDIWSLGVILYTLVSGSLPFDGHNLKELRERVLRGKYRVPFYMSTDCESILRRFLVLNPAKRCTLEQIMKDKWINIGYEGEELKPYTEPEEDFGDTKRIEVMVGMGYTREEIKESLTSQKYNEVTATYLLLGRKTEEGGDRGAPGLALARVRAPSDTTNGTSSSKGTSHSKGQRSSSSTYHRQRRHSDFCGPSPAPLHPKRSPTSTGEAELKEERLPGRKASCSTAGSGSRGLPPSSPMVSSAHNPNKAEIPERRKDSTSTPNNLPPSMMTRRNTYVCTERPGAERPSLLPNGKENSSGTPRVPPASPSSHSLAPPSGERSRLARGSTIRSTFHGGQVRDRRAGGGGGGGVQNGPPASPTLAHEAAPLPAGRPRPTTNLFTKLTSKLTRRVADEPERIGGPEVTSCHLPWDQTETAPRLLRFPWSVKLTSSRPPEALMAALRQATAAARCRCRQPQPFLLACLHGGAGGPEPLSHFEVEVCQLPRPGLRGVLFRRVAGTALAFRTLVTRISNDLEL

[8] = Kinetic solubility of compound in PBS at pH 7.4 incubated for 24 hrs by chemiluminscent nitrogen detection method; format: physicochemical; conditions: buffer, pH 7.4, 24 h
Method in brief: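 Filtrates were quantified by total chemiluminescent nitrogen determination against a calibration curve, with correction for background nitrogen from DMSO and medium.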

[9] = Effective permeability in PBS at 7.4 incubated for 5 hrs by PAMPA analysis; format: ADME; conditions: pH 7.4, 5 h
Method in brief: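 PAMPA: DMSO stocks were diluted in PBS pH 7.4 and placed in the donor compartment, with PBS pH 7.4 in the acceptor, for 5 h. Both compartments were quantified by CLND against a calibration curve, with background nitrogen correction. Effective permeability was calculated from donor and acceptor concentrations using measured rather than assumed solubility.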

[10] = target: NUAK family SNF1-like kinase 1 (Homo sapiens) (UniProt O60285); experiment: Inhibition of recombinant human ARK5 (2 to end residues) using KKKVSRSGLYRSPSMPENLNRPR as substrate incubated for 40 mins in presence of [gamma-33ATP] by scintillation counting based radiometry assay; method in brief: as §1
[11] = target: T5, MAP/microtubule affinity-regulating kinase 4 (Homo sapiens) (UniProt Q96L34); experiment: Inhibition of recombinant full length human MARK4 using KKKVSRSGLYRSPSMPENLNRPR as substrate incubated for 40 mins in presence of [gamma-33ATP] by scintillation counting based radiometry assay; method in brief: as §1
T5 sequence (whole entry): T4 sequence (Q96L34 whole entry)

[12] = Inhibition of human TTBK1 (1 to 479 residues) using Casein as substrate measured after 40 mins in presence of [gamma33P]ATP by scintillation counting method
Method in brief: (§2)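 Eurofins radiometric kinase assay run at ATP equal to Km for each kinase. 9-point dose–response in duplicate gives the IC50.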

[13] = target: Tyrosine-protein kinase JAK2 (Homo sapiens) (UniProt O60674); experiment: Inhibition of recombinant human JAK2 (808 to end residues) using KTFCGTPEYLAPEVRREPRILSEEEQEMFRDFDYIADWC as substrate at 1 uM incubated for 40 mins in presence of [gamma-33P-ATP] by radiometric scintillation assay relative to control
Sequence of Tyrosine-protein kinase JAK2 (Homo sapiens) (O60674 whole entry): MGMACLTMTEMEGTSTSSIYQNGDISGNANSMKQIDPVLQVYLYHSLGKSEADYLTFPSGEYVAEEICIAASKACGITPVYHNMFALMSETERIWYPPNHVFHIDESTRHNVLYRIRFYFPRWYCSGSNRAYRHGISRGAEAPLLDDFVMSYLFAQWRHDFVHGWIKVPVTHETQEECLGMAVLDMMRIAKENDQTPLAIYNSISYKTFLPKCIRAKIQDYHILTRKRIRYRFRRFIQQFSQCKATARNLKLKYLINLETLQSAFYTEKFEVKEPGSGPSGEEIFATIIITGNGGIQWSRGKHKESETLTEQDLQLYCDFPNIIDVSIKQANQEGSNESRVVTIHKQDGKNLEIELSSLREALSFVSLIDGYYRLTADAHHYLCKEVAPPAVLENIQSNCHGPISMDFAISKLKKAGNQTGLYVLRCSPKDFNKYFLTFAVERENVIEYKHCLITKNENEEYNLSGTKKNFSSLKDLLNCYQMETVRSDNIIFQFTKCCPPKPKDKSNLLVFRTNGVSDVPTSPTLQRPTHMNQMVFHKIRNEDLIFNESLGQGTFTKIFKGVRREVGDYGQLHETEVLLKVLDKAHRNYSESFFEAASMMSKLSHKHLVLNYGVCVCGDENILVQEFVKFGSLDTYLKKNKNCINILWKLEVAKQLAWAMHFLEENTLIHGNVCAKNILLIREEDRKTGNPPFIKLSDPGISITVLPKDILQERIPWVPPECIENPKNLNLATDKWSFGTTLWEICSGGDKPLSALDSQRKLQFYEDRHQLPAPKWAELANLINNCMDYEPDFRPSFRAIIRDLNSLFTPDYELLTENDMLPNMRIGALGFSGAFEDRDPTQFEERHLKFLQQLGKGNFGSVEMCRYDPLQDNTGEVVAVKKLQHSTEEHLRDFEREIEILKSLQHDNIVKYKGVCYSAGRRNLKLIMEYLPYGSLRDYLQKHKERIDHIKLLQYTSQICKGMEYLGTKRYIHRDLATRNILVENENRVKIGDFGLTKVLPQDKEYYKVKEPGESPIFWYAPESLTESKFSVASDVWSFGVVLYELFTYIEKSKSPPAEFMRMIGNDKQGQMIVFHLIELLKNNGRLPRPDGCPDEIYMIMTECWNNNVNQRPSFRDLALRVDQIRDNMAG
Method in brief: (§3)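 Eurofins radiometric kinase assay with ATP at Km for each kinase. Compound was tested at a single 1 μM concentration in duplicate, and the result is reported as percent of control.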

[14] = target: Aurora kinase B (Homo sapiens) (UniProt Q96GD4); experiment: Inhibition of full length recombinant human AURKB using AKRRRLSSLRA as substrate at 1 uM incubated for 40 mins in presence of [gamma-33P-ATP] by radiometric scintillation assay relative to control; method in brief: as §3
[15] = target: BMP-2-inducible protein kinase (Homo sapiens, UniProt Q9NSY1); experiment: Inhibition of 1recombinant human BMP2K using myelin basic protein as substrate incubated for 120 mins in presence of [gamma-33P-ATP] by radiometric scintillation assay
[16] = target: High affinity nerve growth factor receptor (Homo sapiens, UniProt P04629); experiment: Inhibition of human TrkA (440 to end residues) using KKKSPGEYVNIEFG as substrate measured after 40 mins in presence of [gamma33P]ATP by scintillation counting method; method in brief: as §2
Sequence of High affinity nerve growth factor receptor (P04629 whole entry): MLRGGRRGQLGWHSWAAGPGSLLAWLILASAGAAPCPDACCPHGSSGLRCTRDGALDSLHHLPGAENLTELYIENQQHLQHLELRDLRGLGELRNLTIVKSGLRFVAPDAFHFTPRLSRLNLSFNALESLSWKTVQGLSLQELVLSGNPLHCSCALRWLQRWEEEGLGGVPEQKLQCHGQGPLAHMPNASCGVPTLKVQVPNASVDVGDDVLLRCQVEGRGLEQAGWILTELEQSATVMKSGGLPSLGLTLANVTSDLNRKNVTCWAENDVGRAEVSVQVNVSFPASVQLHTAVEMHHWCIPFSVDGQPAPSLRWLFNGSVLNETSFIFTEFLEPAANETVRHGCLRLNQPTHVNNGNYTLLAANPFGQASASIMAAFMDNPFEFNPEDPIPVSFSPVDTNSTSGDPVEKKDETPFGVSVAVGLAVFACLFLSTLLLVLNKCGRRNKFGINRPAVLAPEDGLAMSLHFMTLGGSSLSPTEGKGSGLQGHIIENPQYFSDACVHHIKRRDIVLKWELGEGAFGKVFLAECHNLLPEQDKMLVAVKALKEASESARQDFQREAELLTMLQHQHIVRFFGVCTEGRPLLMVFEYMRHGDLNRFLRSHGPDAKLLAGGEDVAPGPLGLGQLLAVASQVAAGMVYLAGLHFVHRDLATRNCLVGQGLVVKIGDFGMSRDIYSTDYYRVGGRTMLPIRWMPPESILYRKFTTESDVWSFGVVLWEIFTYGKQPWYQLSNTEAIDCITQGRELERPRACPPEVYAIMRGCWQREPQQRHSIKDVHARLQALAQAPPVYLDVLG

[17] = target: T6, Macrophage colony-stimulating factor 1 receptor (Homo sapiens, UniProt P07333); experiment: Inhibition of recombinant human FMS (538 to end residues) using KKKSPGEYVNIEFG as substrate measured after 40 mins in presence of [gamma33P]ATP by radiometric scintillation counting method; method in brief: as §2
T6 sequence (P07333 whole entry): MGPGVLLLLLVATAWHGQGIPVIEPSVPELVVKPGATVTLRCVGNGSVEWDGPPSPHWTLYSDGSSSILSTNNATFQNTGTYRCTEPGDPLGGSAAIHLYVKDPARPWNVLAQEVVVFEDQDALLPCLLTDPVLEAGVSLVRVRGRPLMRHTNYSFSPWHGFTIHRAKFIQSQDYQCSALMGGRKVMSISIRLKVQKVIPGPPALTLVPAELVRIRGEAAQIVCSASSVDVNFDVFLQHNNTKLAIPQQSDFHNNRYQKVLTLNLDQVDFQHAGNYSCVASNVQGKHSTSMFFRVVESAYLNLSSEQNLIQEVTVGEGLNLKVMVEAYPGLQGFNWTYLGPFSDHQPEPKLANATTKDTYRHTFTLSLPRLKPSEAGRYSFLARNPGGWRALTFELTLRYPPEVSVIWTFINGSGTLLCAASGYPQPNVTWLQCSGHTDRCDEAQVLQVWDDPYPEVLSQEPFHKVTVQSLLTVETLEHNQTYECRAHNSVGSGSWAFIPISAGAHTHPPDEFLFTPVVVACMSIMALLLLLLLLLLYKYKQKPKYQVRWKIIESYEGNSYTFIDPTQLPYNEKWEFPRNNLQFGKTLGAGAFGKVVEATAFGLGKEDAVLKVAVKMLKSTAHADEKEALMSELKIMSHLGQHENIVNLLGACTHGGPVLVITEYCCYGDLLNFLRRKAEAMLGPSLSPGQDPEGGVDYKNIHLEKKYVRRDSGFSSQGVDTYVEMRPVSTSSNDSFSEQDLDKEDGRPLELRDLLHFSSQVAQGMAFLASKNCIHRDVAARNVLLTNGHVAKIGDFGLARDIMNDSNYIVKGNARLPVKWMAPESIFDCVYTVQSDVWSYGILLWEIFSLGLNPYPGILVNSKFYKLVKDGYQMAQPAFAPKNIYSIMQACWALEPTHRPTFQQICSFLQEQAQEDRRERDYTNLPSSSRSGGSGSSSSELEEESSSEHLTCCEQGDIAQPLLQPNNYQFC

[18] = target: T7, Non-receptor tyrosine-protein kinase TYK2 (Homo sapiens, UniProt P29597); experiment: Inhibition of human TYK2 (875 to end residues) using GGMEDIYFEFMGGKKK as substrate measured after 40 mins in presence of [gamma33P]ATP by radiometric scintillation counting method; method in brief: as §1
T7 sequence (P29597 whole entry, the tested form may be a part): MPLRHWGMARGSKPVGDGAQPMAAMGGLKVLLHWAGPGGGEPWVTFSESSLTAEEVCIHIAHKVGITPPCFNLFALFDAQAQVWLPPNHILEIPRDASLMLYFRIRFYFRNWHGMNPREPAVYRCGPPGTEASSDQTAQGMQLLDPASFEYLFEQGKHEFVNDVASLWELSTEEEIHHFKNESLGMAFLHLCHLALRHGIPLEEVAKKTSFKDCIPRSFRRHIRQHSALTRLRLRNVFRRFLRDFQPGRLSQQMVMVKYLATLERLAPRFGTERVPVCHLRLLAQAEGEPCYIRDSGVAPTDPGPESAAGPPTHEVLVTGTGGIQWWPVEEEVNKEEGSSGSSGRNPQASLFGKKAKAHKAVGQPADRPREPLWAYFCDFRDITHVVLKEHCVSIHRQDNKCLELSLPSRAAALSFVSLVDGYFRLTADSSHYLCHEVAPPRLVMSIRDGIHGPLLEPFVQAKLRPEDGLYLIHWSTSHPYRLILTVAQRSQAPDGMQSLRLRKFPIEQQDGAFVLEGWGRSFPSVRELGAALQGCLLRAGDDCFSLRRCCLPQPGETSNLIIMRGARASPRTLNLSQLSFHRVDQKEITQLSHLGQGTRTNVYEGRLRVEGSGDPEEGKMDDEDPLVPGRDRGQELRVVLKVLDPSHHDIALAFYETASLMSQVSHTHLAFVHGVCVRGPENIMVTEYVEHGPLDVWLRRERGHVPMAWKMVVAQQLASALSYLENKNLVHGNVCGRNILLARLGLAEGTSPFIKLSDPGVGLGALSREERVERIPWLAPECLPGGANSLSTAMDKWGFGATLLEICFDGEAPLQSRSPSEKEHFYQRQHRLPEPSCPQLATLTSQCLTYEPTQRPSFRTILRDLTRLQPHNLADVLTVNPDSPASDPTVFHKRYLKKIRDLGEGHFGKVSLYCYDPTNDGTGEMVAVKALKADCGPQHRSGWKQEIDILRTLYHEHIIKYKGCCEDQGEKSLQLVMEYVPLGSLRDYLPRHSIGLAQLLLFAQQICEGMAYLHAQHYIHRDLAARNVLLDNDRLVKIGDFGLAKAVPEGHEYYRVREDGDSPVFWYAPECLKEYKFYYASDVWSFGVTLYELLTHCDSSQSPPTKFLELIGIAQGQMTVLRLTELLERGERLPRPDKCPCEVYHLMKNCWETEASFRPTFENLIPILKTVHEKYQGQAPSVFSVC

[19] = target: T6, Macrophage colony-stimulating factor 1 receptor; experiment: Inhibition of NanoLuc-fused CSF1R (unknown origin) expressed in HEK293 cells incubated for 2 hrs by NanoBRET assay; format: cell-based
[20] = target: T7, Non-receptor tyrosine-protein kinase TYK2; experiment: Inhibition of NanoLuc-fused TYK2 (unknown origin) expressed in HEK293 cells incubated for 2 hrs by NanoBRET assay; format: cell-based
Method in brief: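 Cellular NanoBRET target-engagement assays were run by Carna Biosciences to the manufacturer's protocol. Dose–response was in singlicate, with compounds tested at concentrations up to 10 μM.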

Compound | IC50 [2] | IC50 [3] | IC50 [5] | IC50 [7] | Peff [9] | % control [13] | Kinetic solubility [8] | also measured
c1cc(CN2CCOCC2)cc(Nc2ncc(C3CC3)c(NCCc3c[nH]cn3)n2)c1 | 4.01 µM | 3.62 µM | > 10 µM | 0.808 µM | 5.61 10^-7 cm/s | – | – | inhibition [1]: Active; inhibition [4]: Active; inhibition [6]: Active; Kinetic_solubility [8]: 173.6 µM; inhibition [10]: Active; inhibition [11]: Active
NS(=O)(=O)c1ccc(CNc2nc(Nc3cccc(NC(=O)N4CCCC4)c3)ncc2C2CC2)cc1 | > 10 µM | > 10 µM | > 10 µM | > 10 µM | 2.6 10^-6 cm/s | 107% | 85.6 µM | IC50 [12]: 128 nM; % control [14]: 61%; IC50 [15]: 2920 nM; IC50 [16]: 477 nM
NS(=O)(=O)c1ccc(CNc2ccnc(Nc3cccc(NC(=O)N4CCCC4)c3)n2)cc1 | > 10 µM | > 10 µM | > 10 µM | > 10 µM | – | 62% | 147 µM | IC50 [17]: 305 nM; IC50 [18]: 33 nM; IC50 [19]: > 10 µM; IC50 [20]: > 10 µM; Peff ([9]; BLD = below limit of detection): Bld
